pIC50, pKi: −log10 of the molar value. Starred links: 1 amine or outer side, 2 acyl side, 3 side chain; linkers in the order of their positions; H or OH if unused. Non-standard residues stand in square brackets, D forms with d. Residues, ends and D or L forms follow the SMILES beside them. ξ: configuration not given here. *: point of attachment. Dip = N[C@H](C(=O)O)C(c1ccccc1)c1ccccc1; X4 = O=C(C(=O)[*:2])[C@H](CC(F)F)N[*:1]; X1 = O=C(NOCc1ccccc1)[C@H](CC(F)F)N*; Abu(4,4-F2) = N[C@@H](CC(F)F)C(=O)O; N(Me)CH2CH2Ph = CN(CCc1ccccc1)*; Cha = N[C@@H](CC1CCCCC1)C(=O)O; NH(CH2)3Ph = c1ccc(CCCN*)cc1; NHPhenethyl = c1ccc(CCN*)cc1; X6 = c1ccc2c(c1)CC(N*)C2; ξE = NC(CCC(=O)O)C(=O)O; Cbz = O=C(OCc1ccccc1)*; Boc = CC(C)(C)OC(=O)*; NHBn = c1ccc(CN*)cc1; X2 = Clc1ccccc1CCN*; X5 = C1CCC(CCN*)CC1

Experiment [1] addresses Hepatitis C virus serine protease, NS3/NS4A (Hepatitis C virus, UniProt A3EZI9+D2K2A8). The experiment can be described thus: (§1) Inhibitory activity against Hepatitis C NS3/NS4A protease. The class given is protein-complex assay, Hepacivirus hominis. In a few lines: (§2)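 Enzyme was the HCV NS3 protease domain with an NS4A cofactor peptide. IC50 values are means of two independent experiments, or of three to four for some series.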

Experiment [2] concerns the target Hepatitis C virus serine protease, NS3/NS4A (Hepatitis C virus, UniProt D2K2A8+A3EZI9). The experiment is described as §1. The experiment is classed as protein-complex assay, Hepacivirus hominis. Summed up: as §2
Experiment [3] has as its target T1, NS3 (Hepatitis C virus, UniProt A3EZJ3, K136M). The experiment can be described thus: Binding affinity NS3 protease K136M. More on the design: species or system Hepacivirus hominis.
Experiment [4] addresses T2, NS3 (Hepatitis C virus, UniProt A3EZJ3, K136R). The experiment can be described thus: Binding affinity for NS3 protease K136R. More on the design: species or system Hepacivirus hominis.
Experiment [5] has as its target T3, NS3 (Hepatitis C virus, UniProt A3EZJ3). The experiment can be described thus: Binding affinity for wild type NS3 protease. Set-up: species or system Hepacivirus hominis. Summed up: (§3)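 Protease domain of HCV NS3 with NS4A cofactor peptide. Ki found from steady-state kinetics as reversible competitive inhibition. A second Ki was calculated from pre-steady-state displacement of an active-site fluorescent probe, using k_off/k_on.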

The next experiment has as its target T4, Neutrophil elastase (Homo sapiens, UniProt P08246).
T4 sequence (P08246 whole entry): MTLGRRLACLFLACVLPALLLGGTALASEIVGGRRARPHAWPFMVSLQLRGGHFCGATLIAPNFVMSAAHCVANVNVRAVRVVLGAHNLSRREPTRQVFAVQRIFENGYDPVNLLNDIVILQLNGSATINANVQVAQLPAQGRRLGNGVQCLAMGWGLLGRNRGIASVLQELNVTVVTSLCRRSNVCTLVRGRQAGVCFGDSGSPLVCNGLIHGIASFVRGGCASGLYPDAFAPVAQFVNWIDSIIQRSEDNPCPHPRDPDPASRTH
The experiment can be described thus: Binding affinity for enzyme human leukocyte HLE.

Experiment [6] has as its target T1, NS3. The experiment can be described thus: Binding affinity for enzyme K136M. More on the design: species or system Hepacivirus hominis.
The target of experiment [7] is T2, NS3. The experiment can be described thus: Binding affinity for enzyme K136R. Set-up: species or system Hepacivirus hominis.
Experiment [8] has as its target T3, NS3. The experiment can be described thus: Binding affinity for enzyme NS3 protease wild-type. More on the design: species or system Hepacivirus hominis. Summed up:
as §3

Take `COC(=O)c1ccccc1CCNC(=O)C(CS)NC(=O)[C@H](CC(C)C)NC(=O)C(CCC(=O)O)NC(=O)OCC(C)C` (stereo partly specified): the pIC50 in [1] is 4.27.
The same measure, in the same setting: to `CC(C)C[C@H](NC(=O)C(CCC(=O)O)NC(=O)OC(C)(C)C)C(=O)N[C@@H](CS)C(=O)NCCc1ccccc1Cl` (stereo partly specified) belongs 5.19.
`CC(=O)N[C@@H](CC(=O)O)C(=O)N[C@@H](CCC(=O)O)C(=O)N[C@H](C(=O)N[C@@H](CCC(=O)O)C(=O)N[C@@H](CC1CCCCC1)C(=O)N[C@@H](CS)C(=O)NC1Cc2ccccc2C1)C(c1ccccc1)c1ccccc1` (Ac-DE[Dip]E[Cha]C-X6) gave a pIC50 in experiment [1] of 5.77.
Turning to `CC(C)C[C@H](NC(=O)[C@@H](NC(=O)OCc1ccccc1)C(C)C)C(=O)N[C@@H](CS)C(=O)NCCc1ccccc1` (Cbz-Val-Leu-Cys-NHPhenethyl), in experiment [1], the negative logarithm of the IC50 (pIC50) is under 3.40.
Same read-out and setting: for `CC(=O)N[C@@H](CC(=O)O)C(=O)N[C@@H](CCC(=O)O)C(=O)N[C@H](C(=O)N[C@@H](CCC(=O)O)C(=O)N[C@@H](CC1CCCCC1)C(=O)N[C@@H](CC(F)F)C(=O)NCCc1ccccc1)C(c1ccccc1)c1ccccc1` (Ac-DE[Dip]E[Cha][Abu(4,4-F2)]-NHPhenethyl) the value was 8.40; for `COC(=O)c1ccc(CCNC(=O)C(CS)NC(=O)[C@H](CC(C)C)NC(=O)C(CCC(=O)O)NC(=O)OCC(C)C)cc1` (stereo partly specified), 4.77.
Regarding `CC(C)C[C@H](NC(=O)[C@@H](NC(=O)OC(C)(C)C)C(C)C)C(=O)N[C@@H](CC(F)F)C(=O)C(=O)O`, the pIC50 in experiment [2] is 6.34.
In [1], `CC(=O)N[C@@H](CC(=O)O)C(=O)N[C@@H](CCC(=O)O)C(=O)N[C@H](C(=O)N[C@@H](CCC(=O)O)C(=O)N[C@@H](CC1CCCCC1)C(=O)N[C@@H](CS)C(=O)NCCCc1ccccc1)C(c1ccccc1)c1ccccc1` (Ac-DE[Dip]E[Cha]C-{NH(CH2)3Ph}) gave a negative-log IC50 (pIC50) of 6.68.
`CC(C)COC(=O)NC(C(=O)N[C@@H](CC(C)C)C(=O)NC(CC(F)F)C(=O)NCCc1ccc(C(=O)O)cc1Cl)C(C)C` (stereo partly specified): the negative logarithm of the Ki (pKi) is 5.40 on NS3 [3], 5.64 at NS3 [4] and 5.68 on NS3 [5].
As to `COC(=O)c1cccc(CCNC(=O)C(CS)NC(=O)[C@H](CC(C)C)NC(=O)C(CCC(=O)O)NC(=O)OCC(C)C)c1` (stereo partly specified), the pIC50 in [1] is 4.60.
Same read-out and setting: for `CC(=O)N[C@@H](CC(=O)O)C(=O)N[C@@H](CCC(=O)O)C(=O)N[C@H](C(=O)N[C@@H](CCC(=O)O)C(=O)N[C@@H](CC1CCCCC1)C(=O)N[C@@H](CS)C(=O)N(C)CCc1ccccc1)C(c1ccccc1)c1ccccc1` (Ac-DE[Dip]E[Cha]C-{N(Me)CH2CH2Ph}) the value was 4.15.
Still for that read-out and setting: for `CC(=O)N[C@@H](CC(=O)O)C(=O)N[C@@H](CCC(=O)O)C(=O)N[C@H](C(=O)N[C@@H](CCC(=O)O)C(=O)N[C@@H](CC1CCCCC1)C(=O)N[C@@H](CS)C(=O)NCc1ccccc1)C(c1ccccc1)c1ccccc1` (Ac-DE[Dip]E[Cha]C-NHBn) the value was 6.60; for `CC(=O)N[C@@H](CC(=O)O)C(=O)N[C@@H](CCC(=O)O)C(=O)N[C@H](C(=O)N[C@@H](CCC(=O)O)C(=O)N[C@@H](CC1CCCCC1)C(=O)N[C@@H](CC(F)F)C(=O)NOCc1ccccc1)C(c1ccccc1)c1ccccc1` (Ac-DE[Dip]E[Cha]-X1), 7.40.
On the same count and under the same terms, for `CC(=O)N[C@@H](CC(=O)O)C(=O)N[C@@H](CCC(=O)O)C(=O)N[C@H](C(=O)N[C@@H](CCC(=O)O)C(=O)N[C@@H](CC1CCCCC1)C(=O)N[C@@H](CS)C(=O)NCCc1ccccc1Cl)C(c1ccccc1)c1ccccc1` (Ac-DE[Dip]E[Cha]C-X2) the value was 8.70; for `CC(C)COC(=O)NC(CCC(=O)O)C(=O)N[C@@H](CC(C)C)C(=O)NC(CS)C(=O)NCCc1cccc(C(=O)O)c1` (stereo partly specified), 5.04; for `CC(=O)N[C@@H](CC(=O)O)C(=O)N[C@@H](CCC(=O)O)C(=O)N[C@H](C(=O)N[C@@H](CCC(=O)O)C(=O)N[C@@H](CC1CCCCC1)C(=O)N[C@@H](CC(F)F)C(=O)O)C(c1ccccc1)c1ccccc1` (Ac-DE[Dip]E[Cha][Abu(4,4-F2)]-OH), 7.40.
On to `COC(=O)c1ccc(CCNC(=O)C(CS)NC(=O)[C@H](CC(C)C)NC(=O)C(CCC(=O)O)NC(=O)OCC(C)C)c(Cl)c1` (stereo partly specified), for which, in experiment [1], the pIC50 is 5.49.
As for `CC(=O)N[C@@H](CC(=O)O)C(=O)N[C@@H](CCC(=O)O)C(=O)N[C@H](C(=O)N[C@@H](CCC(=O)O)C(=O)N[C@@H](CC1CCCCC1)C(=O)N[C@@H](CC(F)F)C(=O)C(=O)NCc1ccccc1)C(c1ccccc1)c1ccccc1` (Ac-DE[Dip]E[Cha][X4]-NHBn), the negative-log IC50 (pIC50) in [1] was 8.70.
Same read-out and setting: to `CC(C)C[C@H](NC(=O)C(CCC(=O)O)NC(=O)OC(C)(C)C)C(=O)N[C@@H](CS)C(=O)NCCc1ccccc1` (stereo partly drawn) (Boc-[ξE]-Leu-Cys-NHPhenethyl) belongs 4.57; to `CC(C)COC(=O)NC(CCC(=O)O)C(=O)N[C@@H](CC(C)C)C(=O)NC(CS)C(=O)NCCc1ccccc1C(=O)O` (stereo partly specified), under 4.00.
The same measure, in the same setting: to `CC(C)COC(=O)NC(CCC(=O)O)C(=O)N[C@@H](CC(C)C)C(=O)NC(CS)C(=O)NCCc1ccccc1` (stereo partly specified) belongs 4.72.
Same read-out and setting: to `CC(C)COC(=O)NC(CCC(=O)O)C(=O)N[C@@H](CC(C)C)C(=O)NC(CS)C(=O)NCCc1ccc(C(=O)O)cc1Cl` (stereo partly specified) belongs 6.15; to `CC(=O)N[C@@H](CC(=O)O)C(=O)N[C@@H](CCC(=O)O)C(=O)N[C@H](C(=O)N[C@@H](CCC(=O)O)C(=O)N[C@@H](CC1CCCCC1)C(=O)N[C@@H](CS)C(=O)NCCC1CCCCC1)C(c1ccccc1)c1ccccc1` (Ac-DE[Dip]E[Cha]C-X5), 5.81.
On to `CC(C)COC(=O)NC(CCC(=O)O)C(=O)N[C@@H](CC(C)C)C(=O)NC(CC(F)F)C(=O)NCCc1ccc(C(=O)O)cc1Cl` (stereo partly specified), for which the negative-log Ki (pKi) at Neutrophil elastase was under 4.00; on NS3 [6] it was 5.89; at NS3 [7], 6.05; on NS3 [8], 6.22.
The corresponding values for `CC(C)C[C@H](NC(=O)C(CCC(=O)O)NC(=O)OC(C)(C)C)C(=O)NC(CC(F)F)C(=O)NCCc1ccccc1Cl` (stereo partly specified) are under 4.00, 4.87, 5.08 and 5.14.
The compound `CC(C)C[C@H](NC(=O)[C@H](CCC(=O)O)NC(=O)OC(C)(C)C)C(=O)N[C@@H](CS)C(=O)O` (Boc-Glu-Leu-Cys-OH) gave a negative-log IC50 (pIC50) in experiment [1] of under 3.70.
Still for that read-out and setting: for `CC(C)C[C@H](NC(=O)C(CCC(=O)O)NC(=O)OC(C)(C)C)C(=O)N[C@@H](CS)C(=O)NCc1ccccc1` (stereo partly drawn) (Boc-[ξE]-Leu-Cys-NHBn) the value was under 3.70.
Still for that read-out and setting: to `CC(=O)N[C@@H](CC(=O)O)C(=O)N[C@@H](CCC(=O)O)C(=O)N[C@H](C(=O)N[C@@H](CCC(=O)O)C(=O)N[C@@H](CC1CCCCC1)C(=O)N[C@@H](CS)C(=O)NCCc1ccccc1)C(c1ccccc1)c1ccccc1` (Ac-DE[Dip]E[Cha]C-NHPhenethyl) belongs 8.15.

(Values after ChEMBL document CHEMBL1145951, “Phenethyl amides as novel noncovalent inhibitors of hepatitis C virus NS3/4A protease: discovery, initial SAR, and molecular modeling” (J Med Chem, 2003).)
